Results on three molecules are retold here after ChEMBL document CHEMBL5137122, “The Natural Products Withaferin A and Withanone from the Medicinal Herb Withania somnifera Are Covalent Inhibitors of the SARS-CoV-2 Main Protease” (J Nat Prod, 2022).

As usually defined, the inhibition is the relative decrease from the control value, in per cent. As a reminder, the IC50 is the concentration that inhibits the measured activity by half.

Activity calls are given as the source filed them.

Experiment [1] concerns the target Replicase polyprotein 1ab (Severe acute respiratory syndrome coronavirus 2) (UniProt P0DTD1). Description: Inhibition of SARS-COV2 main protease mediated cytotoxicity against human A549 cells transfected with pCMV3-2019-nCoV-3CLpro plasmid assessed as increase in cell number measured at 48 hrs in presence of buthionine sulfoximine by Nucblue dye based microscopic analysis. A digest of the protocol:
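Transfected A549 cells were pretreated with 500 µM buthionine sulfoximine. At 20 h post-transfection, compound or E64 (5 µM) was added with 1 mM BSO. After 48 h, cells were stained with NucBlue (Hoechst 33342), imaged and counted, with nontransfected cells handled identically.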

For experiment [2] the target is unchanged. Briefly: Inhibition of SARS-COV2 main protease mediated cytotoxicity against human HepG2 cells transfected with pCMV3-2019-nCoV-3CLpro plasmid assessed as increase in cell number at 5 uM measured at 48 hrs by Nucblue dye based microscopic analysis. The procedure, abridged:
(§1)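 HepG2 or A549 cells (3×10^5) were lipofected 16 h after seeding with 3 µg pCMV3-2019-nCoV-3CLpro in serum-free DMEM for 8 h, then grown in complete medium for 12 h. Cells were trypsinised and 1×10^4 replated with hygromycin B (200 µg) plus compound or E64 (5 µM) for 48 h. NucBlue (Hoechst 33342) was added for 30 min at 37 °C, then imaging and hemocytometer counts against nontransfected cells.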

For experiment [3] the target is unchanged. Briefly: Inhibition of SARS-COV2 main protease mediated cytotoxicity against human A549 cells transfected with pCMV3-2019-nCoV-3CLpro plasmid assessed as increase in cell number at 5 uM measured at 48 hrs by Nucblue dye based microscopic analysis. The procedure, abridged: as §1
For experiment [4], the target named is T1, Replicase polyprotein 1ab (Severe acute respiratory syndrome coronavirus 2, UniProt P0DTD1). Briefly: Inhibition of recombinant SARS-COV2 main protease expressed in Escherichia coli Rosetta cells using DABCYL-KTSAVLQSGFRKME-EDANS as substrate pre-incubated for 60 mins followed by substarte addition by FRET-based assay. The procedure, abridged:
(§2)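 FRET assay with purified E. coli-expressed MPro (0.5 µM) in 50 mM Tris pH 7.4 with 2 µM EDTA and no DTT. MPro was preincubated 60 min at 37 °C with a range of inhibitor concentrations, with 5 mM GSH added for line 12. IC50 came from initial rates.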

Experiment [5] addresses T1, Replicase polyprotein 1ab. Description: Inhibition of recombinant SARS-COV2 main protease expressed in Escherichia coli Rosetta cells using DABCYL-KTSAVLQSGFRKME-EDANS as substrate pre-incubated for 60 mins followed by substarte addition measured at 30 min in presence of GSH by FRET-based assay. The procedure, abridged: as §2
Experiment [6] deals with Replicase polyprotein 1ab (Severe acute respiratory syndrome coronavirus 2) (UniProt P0DTD1). Description: Inhibition of SARS-COV2 main protease mediated cytotoxicity against human A549 cells transfected with pCMV3-2019-nCoV-3CLpro plasmid assessed as GSH level measured at 48 hrs in presence of buthionine sulfoximine by Nucblue dye based microscopic analysis. It counts as cell-based.

Experiment [7] has the same target. Briefly: Inhibition of SARS-COV2 main protease mediated cytotoxicity against human HepG2 cells transfected with pCMV3-2019-nCoV-3CLpro plasmid assessed as increase in cell number and measured at 48 hrs by calcien AM staining based microscopic analysis. A digest of the protocol: (§3)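 3-D organoid-like culture: pCMV3-2019-nCoV-3CLpro-transfected or nontransfected HepG2 or A549 cells (3000 cells/µL) were mixed 1:1 with growth factor-reduced Matrigel, with drug-containing medium added at the same time. Viable cells were imaged after calcein AM staining. Organoids were then melted on ice, pelleted, trypsinised and counted by hemocytometer.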

The target is the same in experiment [8]. Description: Binding affinity to recombinant SARS-COV2 main protease expressed in Escherichia coli Rosetta cells at 2 uM measured after 16 hrs by LC-MS analysis based equilibrium dialysis method. The procedure, abridged: (§4)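 Purified His-GST-tagged MPro expressed in E. coli Rosetta and released with HRV3C protease. MPro (30 µg) in 50 mM potassium phosphate pH 7.5 with 2 µM compound was dialysed against the same solution without protein (3.5 kDa cutoff) for 16 h at room temperature. Drug in the dialysate was quantified by LC-MS or LC-MS/MS against a no-protein control. The dialyser contents were then denatured and drug re-measured.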
On the technique in general: In equilibrium dialysis free small molecules cross a membrane that holds back macromolecules.

Experiment [9] has the same target. Briefly: Inhibition of recombinant SARS-COV2 main protease expressed in Escherichia coli Rosetta cells at 5 uM using DABCYL-KTSAVLQSGFRKME-EDANS as substrate pre-incubated for 60 mins followed by substarte addition measured at 5 min by FRET-based assay relative to control. The procedure, abridged: (§5)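 Time-course variant of the FRET assay: fixed inhibitor concentration with preincubation times varied (5–120 min, 37 °C) in 50 mM Tris pH 7.4 with 2 µM EDTA. Conditions were 0.5 µM MPro with 5 µM inhibitor, or 0.25 µM MPro with 0.5 µM inhibitor.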

Experiment [10] shares this target. Briefly: Inhibition of recombinant SARS-COV2 main protease expressed in Escherichia coli Rosetta cells at 0.5 uM using DABCYL-KTSAVLQSGFRKME-EDANS as substrate pre-incubated for 60 mins followed by substarte addition and measured at 30 min by FRET-based assay relative to control. A digest of the protocol:
as §5

For experiment [11] the target is unchanged. Briefly: Inhibition of SARS-COV2 main protease mediated cytotoxicity against human A549 cells transfected with pCMV3-2019-nCoV-3CLpro plasmid assessed as increase in cell number and measured at 48 hrs by calcien AM staining based microscopic analysis. A digest of the protocol:
as §3

Experiment [12] shares this target. Description: Binding affinity to recombinant SARS-COV2 main protease expressed in Escherichia coli Rosetta cells at 2 uM measured after 16 hrs by LC-MSMS analysis based equilibrium dialysis method. A digest of the protocol: as §4

In the case of `CC(C)C[C@H](NC(=O)[C@H]1O[C@@H]1C(=O)O)C(=O)NCCCCN=C(N)N`, the inhibition entry in experiment [1], in [2] and in [3] was “Active” each time.
As to `CC1=C(CO)C(=O)O[C@@H]([C@@H](C)[C@H]2CC[C@H]3[C@@H]4C[C@H]5O[C@]56[C@@H](O)C=CC(=O)[C@]6(C)[C@H]4CC[C@]23C)C1` [WITHAFERIN A], the values for the IC50 in [4] and in [5] were 540 nM and 630 nM, respectively. In addition, the inhibition result in experiment [6], in [7], in experiment [1], in experiment [2], in experiment [3] and in [11] was “Active” throughout. In addition, the outcome in experiment [8] was Active. Besides, the figures for the inhibition in experiment [9] and in [10] were 100% and 80%, respectively.
With `CC1=C(C)C(=O)O[C@@H]([C@@H](C)[C@@]2(O)CC[C@H]3[C@@H]4[C@@H]5O[C@@H]5[C@@]5(O)CC=CC(=O)[C@]5(C)[C@H]4CC[C@@]32C)C1` [WITHANONE], the IC50 in experiment [4] is 1800 nM. Further, the inhibition result in [6], in experiment [7], in experiment [1], in experiment [2], in experiment [3] and in [11] was “Active” in each case. Moreover, the result in experiment [12] was Active.
